ChEMBL document CHEMBL4350961, “Discovery of Pyrrolo[3,2- d]pyrimidin-4-one Derivatives as a New Class of Potent and Cell-Active Inhibitors of P300/CBP-Associated Factor Bromodomain” (J Med Chem, 2019)
Active and inactive are the calls of the source. The rule behind the calls is not given here.

Assays:
[1] = molecular target: Bromodomain adjacent to zinc finger domain protein 2B (Homo sapiens) (UniProt Q9UIF8); assay: Binding affinity to human partial length BAZ2B (S2054 to S2168 residues) expressed in bacterial expression system at 1 uM by BROMOscan assay
Bromodomain adjacent to zinc finger domain protein 2B (Homo sapiens), sequence (Q9UIF8 whole entry, the tested form may be a part): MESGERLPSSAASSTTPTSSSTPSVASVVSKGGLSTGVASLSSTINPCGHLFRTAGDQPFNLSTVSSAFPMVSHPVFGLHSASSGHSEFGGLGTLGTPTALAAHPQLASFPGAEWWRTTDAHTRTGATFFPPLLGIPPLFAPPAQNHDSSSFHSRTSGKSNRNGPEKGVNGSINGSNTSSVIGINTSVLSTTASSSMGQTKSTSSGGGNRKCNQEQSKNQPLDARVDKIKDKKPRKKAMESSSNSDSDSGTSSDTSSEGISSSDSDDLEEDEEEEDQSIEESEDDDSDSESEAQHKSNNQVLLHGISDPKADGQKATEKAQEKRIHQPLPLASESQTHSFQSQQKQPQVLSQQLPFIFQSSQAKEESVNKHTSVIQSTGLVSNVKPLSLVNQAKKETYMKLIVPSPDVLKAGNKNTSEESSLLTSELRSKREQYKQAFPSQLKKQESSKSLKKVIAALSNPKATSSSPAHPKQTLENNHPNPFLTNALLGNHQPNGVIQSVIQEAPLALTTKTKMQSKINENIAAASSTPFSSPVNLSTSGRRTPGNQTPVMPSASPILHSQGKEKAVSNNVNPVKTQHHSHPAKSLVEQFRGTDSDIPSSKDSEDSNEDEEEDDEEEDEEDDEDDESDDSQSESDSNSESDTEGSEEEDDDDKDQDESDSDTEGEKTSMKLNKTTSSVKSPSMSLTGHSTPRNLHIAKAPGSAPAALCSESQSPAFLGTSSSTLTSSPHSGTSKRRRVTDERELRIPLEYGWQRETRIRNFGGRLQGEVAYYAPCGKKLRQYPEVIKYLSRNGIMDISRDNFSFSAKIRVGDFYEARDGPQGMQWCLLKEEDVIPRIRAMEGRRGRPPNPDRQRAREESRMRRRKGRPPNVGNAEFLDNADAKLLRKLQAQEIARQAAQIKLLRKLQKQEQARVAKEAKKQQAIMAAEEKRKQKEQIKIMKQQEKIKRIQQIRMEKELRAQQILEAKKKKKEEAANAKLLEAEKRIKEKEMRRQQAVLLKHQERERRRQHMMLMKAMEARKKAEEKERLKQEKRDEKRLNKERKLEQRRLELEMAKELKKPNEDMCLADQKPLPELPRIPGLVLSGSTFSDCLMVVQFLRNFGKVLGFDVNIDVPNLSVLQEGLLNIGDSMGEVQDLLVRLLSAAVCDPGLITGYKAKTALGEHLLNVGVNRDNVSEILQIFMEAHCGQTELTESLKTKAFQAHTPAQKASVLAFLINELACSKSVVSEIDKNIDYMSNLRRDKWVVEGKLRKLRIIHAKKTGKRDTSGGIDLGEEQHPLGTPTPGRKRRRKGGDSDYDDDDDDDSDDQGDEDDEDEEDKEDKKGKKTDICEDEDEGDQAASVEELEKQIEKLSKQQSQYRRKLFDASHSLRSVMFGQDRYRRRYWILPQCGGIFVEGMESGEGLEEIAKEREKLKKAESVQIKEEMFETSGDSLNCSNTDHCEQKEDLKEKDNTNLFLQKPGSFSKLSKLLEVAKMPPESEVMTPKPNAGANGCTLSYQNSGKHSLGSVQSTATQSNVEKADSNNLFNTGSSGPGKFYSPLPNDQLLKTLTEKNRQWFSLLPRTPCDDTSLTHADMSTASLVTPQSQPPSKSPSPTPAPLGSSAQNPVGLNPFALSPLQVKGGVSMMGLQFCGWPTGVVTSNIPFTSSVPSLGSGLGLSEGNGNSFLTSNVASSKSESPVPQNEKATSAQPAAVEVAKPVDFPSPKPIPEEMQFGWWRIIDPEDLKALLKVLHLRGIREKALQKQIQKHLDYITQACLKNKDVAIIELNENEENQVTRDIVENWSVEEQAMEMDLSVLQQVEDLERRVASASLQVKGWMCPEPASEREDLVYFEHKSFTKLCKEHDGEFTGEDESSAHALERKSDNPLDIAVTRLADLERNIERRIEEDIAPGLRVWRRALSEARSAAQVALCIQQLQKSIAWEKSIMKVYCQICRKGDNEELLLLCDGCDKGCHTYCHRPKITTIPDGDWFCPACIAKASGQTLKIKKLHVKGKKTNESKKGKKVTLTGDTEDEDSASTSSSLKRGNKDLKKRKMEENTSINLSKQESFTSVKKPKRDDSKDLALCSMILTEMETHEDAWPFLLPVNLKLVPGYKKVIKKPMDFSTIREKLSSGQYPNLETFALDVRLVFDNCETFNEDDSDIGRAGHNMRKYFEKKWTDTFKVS
Procedure, shortened: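 BROMOscan bromodomain cross-screen run by an outside service, compound at 1 µM against 32 recombinant bromodomains. Binding given as percent of control.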

[2] = molecular target: Activin receptor type-1-like (Homo sapiens) (UniProt P37023); assay: Inhibition of recombinant human ALK1 (142 to end residues) at 10 uM using casein as substrate measured after 40 mins in presence of [gamma33P]ATP by scintillation counting method
Activin receptor type-1-like (Homo sapiens), sequence (P37023 whole entry): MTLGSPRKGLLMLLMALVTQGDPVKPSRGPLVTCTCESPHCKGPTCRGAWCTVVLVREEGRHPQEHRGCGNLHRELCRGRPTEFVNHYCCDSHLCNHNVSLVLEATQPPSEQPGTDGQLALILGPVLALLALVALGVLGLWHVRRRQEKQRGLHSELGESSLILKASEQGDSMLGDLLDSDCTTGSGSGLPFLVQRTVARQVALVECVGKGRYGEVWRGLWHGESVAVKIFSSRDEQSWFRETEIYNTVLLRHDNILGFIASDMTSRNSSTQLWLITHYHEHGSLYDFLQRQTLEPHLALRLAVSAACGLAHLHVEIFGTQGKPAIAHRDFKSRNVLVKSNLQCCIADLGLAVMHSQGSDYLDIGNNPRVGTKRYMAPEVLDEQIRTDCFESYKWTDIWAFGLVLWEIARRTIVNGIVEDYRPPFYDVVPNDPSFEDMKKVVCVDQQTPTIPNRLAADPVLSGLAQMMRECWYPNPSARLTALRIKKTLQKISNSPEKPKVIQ

[3] = system: Tyrosine-protein kinase Blk (Homo sapiens), P51451 [UNDEFINED MUTATION]; assay: Inhibition of full-length recombinant human BLK M287V mutant at 10 uM using poly(Glu, Tyr) 4:1 as substrate measured after 40 mins in presence of [gamma33P]ATP by scintillation counting method
Procedure, shortened: (§1)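 Kinase panel of 422 kinases screened by Eurofins KinaseProfiler at a single test-compound concentration of 10 µM.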

[4] = molecular target: Bone morphogenetic protein receptor type-2 (Homo sapiens) (UniProt Q13873); assay: Inhibition of recombinant human BMPR2 (172 to 734 residues) at 10 uM using myelin basic protein as substrate measured after 120 mins in presence of [gamma33P]ATP by scintillation counting method
Homo sapiens [5] = species: Homo sapiens; assay: Inhibition of recombinant human BrSK2 S251I mutant (2 to end residues) at 10 uM using KKLNRTLSFAEPG as substrate measured after 40 mins in presence of [gamma33P]ATP by scintillation counting method
[6] = molecular target: CDK6/cyclin D3 (Homo sapiens) (UniProt P30281+Q00534); assay: Inhibition of recombinant full-length human CDK6/cyclin D3 at 10 uM using histone H1 as substrate measured after 40 mins in presence of [gamma33P]ATP by scintillation counting method; assay type: protein-complex assay
[7] = system: CDK18/Cyclin Y (Homo sapiens), Q07002+Q8ND76 [T166M]; assay: Inhibition of recombinant full length human cyclinY/CDK18 T166M mutant at 10 uM using YRRAAVPPSPSLS as substrate measured after 40 mins in presence of [gamma33P]ATP by scintillation counting method; assay type: protein-complex assay
[8] = system: Mast/stem cell growth factor receptor Kit (Homo sapiens), P10721 [V560G]; assay: Inhibition of recombinant human c-Kit V560G mutant (544 to end residues) at 10 uM using GGMEDIYFEFMGGKKK as substrate measured after 40 mins in presence of [gamma33P]ATP by scintillation counting method
Mast/stem cell growth factor receptor Kit (Homo sapiens), P10721 [V560G], sequence (P10721 whole entry V560G): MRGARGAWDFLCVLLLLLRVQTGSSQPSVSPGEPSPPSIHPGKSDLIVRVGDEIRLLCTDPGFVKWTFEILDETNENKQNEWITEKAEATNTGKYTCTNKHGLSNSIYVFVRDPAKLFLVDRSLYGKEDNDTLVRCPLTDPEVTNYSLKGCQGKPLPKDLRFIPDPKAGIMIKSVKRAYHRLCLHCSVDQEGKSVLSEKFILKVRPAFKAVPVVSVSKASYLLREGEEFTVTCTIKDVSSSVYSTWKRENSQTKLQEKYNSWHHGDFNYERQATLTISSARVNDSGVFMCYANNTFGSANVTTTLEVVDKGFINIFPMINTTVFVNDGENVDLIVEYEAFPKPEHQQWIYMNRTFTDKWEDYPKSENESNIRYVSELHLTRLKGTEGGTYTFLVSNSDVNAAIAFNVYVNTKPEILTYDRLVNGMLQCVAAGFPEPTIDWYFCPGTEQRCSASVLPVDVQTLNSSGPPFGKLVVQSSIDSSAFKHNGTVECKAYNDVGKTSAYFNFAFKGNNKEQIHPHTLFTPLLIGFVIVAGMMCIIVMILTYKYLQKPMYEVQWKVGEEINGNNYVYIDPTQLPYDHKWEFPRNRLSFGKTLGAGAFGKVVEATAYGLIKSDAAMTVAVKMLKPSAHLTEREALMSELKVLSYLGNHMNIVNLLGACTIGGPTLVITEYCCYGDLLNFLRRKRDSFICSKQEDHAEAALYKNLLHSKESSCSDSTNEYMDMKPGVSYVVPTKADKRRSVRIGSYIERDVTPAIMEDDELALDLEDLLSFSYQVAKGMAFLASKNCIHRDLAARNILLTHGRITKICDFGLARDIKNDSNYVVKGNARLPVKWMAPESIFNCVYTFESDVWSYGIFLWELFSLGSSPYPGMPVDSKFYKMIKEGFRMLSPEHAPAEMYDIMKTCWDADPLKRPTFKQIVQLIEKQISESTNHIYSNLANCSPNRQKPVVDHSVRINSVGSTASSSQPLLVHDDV

Homo sapiens [9] = species: Homo sapiens; assay: Inhibition of recombinant human EphB2 A848S/ K918E mutant (560 to end residues) at 10 uM using KTFCGTPEYLAPEVRREPRILSEEEQEMFRDFDYIADWC as substrate measured after 40 mins in presence of [gamma33P]ATP by scintillation counting method
[10] = molecular target: MAP kinase-activated protein kinase 3 (Homo sapiens) (UniProt Q16644); assay: Inhibition of recombinant human MAPKAPK3 (2 to end residues) at 10 uM using KKLNRTLSVA as substrate measured after 40 mins in presence of [gamma33P]ATP by scintillation counting method
MAP kinase-activated protein kinase 3 (Homo sapiens), sequence (Q16644 whole entry, looked up): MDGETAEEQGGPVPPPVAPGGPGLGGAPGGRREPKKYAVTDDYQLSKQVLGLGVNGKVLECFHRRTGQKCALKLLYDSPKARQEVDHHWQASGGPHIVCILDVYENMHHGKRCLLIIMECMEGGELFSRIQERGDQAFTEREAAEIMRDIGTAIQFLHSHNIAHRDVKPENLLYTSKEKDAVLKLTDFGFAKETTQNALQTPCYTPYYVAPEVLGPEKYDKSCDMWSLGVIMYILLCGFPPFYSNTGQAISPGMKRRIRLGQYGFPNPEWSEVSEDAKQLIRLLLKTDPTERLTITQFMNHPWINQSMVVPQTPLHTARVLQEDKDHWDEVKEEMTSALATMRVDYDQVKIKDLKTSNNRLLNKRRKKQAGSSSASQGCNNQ

[11] = molecular target: Dual specificity mitogen-activated protein kinase kinase 1 (Homo sapiens) (UniProt Q02750); assay: Inhibition of recombinant full-length human MEK1 at 10 uM using unactive MAPK2 as substrate measured after 40 mins in presence of [gamma33P]ATP by scintillation counting method
Homo sapiens [12] = species: Homo sapiens; assay: Inhibition of recombinant human MARK1 T20S mutant (2 to end residues) at 10 uM using KKKVSRSGLYRSPSMPENLNRPR as substrate measured after 40 mins in presence of [gamma33P]ATP by scintillation counting method
[13] = molecular target: Mitogen-activated protein kinase kinase kinase 9 (Homo sapiens) (UniProt P80192); assay: Inhibition of recombinant human MLK1 (134 to 414 residues) at 10 uM using casein as substrate measured after 40 mins in presence of [gamma33P]ATP by scintillation counting method
[14] = molecular target: Serine/threonine-protein kinase 3 (Homo sapiens) (UniProt Q13188); assay: Inhibition of recombinant full-length human MST2 (2 to end residues) at 10 uM using myelin basic protein as substrate measured after 40 mins in presence of [gamma33P]ATP by scintillation counting method
[15] = molecular target: Serine/threonine-protein kinase Nek1 (Homo sapiens) (UniProt Q96PY6); assay: Inhibition of recombinant human NEK1 (1 to 505 residues) at 10 uM using RLGRDKYKTLRQIRQ as substrate measured after 40 mins in presence of [gamma33P]ATP by scintillation counting method
[16] = molecular target: Serine/threonine-protein kinase MARK2 (Homo sapiens) (UniProt Q7KZI7); assay: Inhibition of recombinant full-length human PAR1Balpha at 10 uM using KKKVSRSGLYRSPSMPENLNRPR as substrate measured after 40 mins in presence of [gamma33P]ATP by scintillation counting method
[17] = molecular target: Serine/threonine-protein kinase pim-2 (Homo sapiens) (UniProt Q9P1W9); assay: Inhibition of recombinant human Pim2 (2 to end residues) at 10 uM using RSRHSSYPAGT as substrate measured after 40 mins in presence of [gamma33P]ATP by scintillation counting method
Serine/threonine-protein kinase pim-2 (Homo sapiens), sequence (Q9P1W9 whole entry, looked up): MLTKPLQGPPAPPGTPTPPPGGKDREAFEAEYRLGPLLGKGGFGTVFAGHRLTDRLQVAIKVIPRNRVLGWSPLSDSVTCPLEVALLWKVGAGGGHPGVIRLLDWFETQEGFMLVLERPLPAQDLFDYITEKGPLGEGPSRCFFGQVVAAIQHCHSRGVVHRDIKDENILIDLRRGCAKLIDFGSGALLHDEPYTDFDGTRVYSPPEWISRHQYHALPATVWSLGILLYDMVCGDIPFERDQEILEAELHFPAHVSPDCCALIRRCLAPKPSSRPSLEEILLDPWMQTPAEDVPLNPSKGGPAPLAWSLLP

[18] = molecular target: Protein kinase C beta type (Homo sapiens) (UniProt P05771); assay: Inhibition of recombinant human PKCbeta1 (2 to end residues) at 10 uM using histone H1 as substrate measured after 40 mins in presence of [gamma33P]ATP by scintillation counting method
[19] = molecular target: Receptor-interacting serine/threonine-protein kinase 1 (Homo sapiens) (UniProt Q13546); assay: Inhibition of human RIPK1 (8 to 322 residues) using myelin basic protein as substrate measured after 120 mins in presence of [gamma33P]ATP by scintillation counting method; procedure, shortened: as §1
Receptor-interacting serine/threonine-protein kinase 1 (Homo sapiens), sequence (Q13546 whole entry, the tested form may be a part): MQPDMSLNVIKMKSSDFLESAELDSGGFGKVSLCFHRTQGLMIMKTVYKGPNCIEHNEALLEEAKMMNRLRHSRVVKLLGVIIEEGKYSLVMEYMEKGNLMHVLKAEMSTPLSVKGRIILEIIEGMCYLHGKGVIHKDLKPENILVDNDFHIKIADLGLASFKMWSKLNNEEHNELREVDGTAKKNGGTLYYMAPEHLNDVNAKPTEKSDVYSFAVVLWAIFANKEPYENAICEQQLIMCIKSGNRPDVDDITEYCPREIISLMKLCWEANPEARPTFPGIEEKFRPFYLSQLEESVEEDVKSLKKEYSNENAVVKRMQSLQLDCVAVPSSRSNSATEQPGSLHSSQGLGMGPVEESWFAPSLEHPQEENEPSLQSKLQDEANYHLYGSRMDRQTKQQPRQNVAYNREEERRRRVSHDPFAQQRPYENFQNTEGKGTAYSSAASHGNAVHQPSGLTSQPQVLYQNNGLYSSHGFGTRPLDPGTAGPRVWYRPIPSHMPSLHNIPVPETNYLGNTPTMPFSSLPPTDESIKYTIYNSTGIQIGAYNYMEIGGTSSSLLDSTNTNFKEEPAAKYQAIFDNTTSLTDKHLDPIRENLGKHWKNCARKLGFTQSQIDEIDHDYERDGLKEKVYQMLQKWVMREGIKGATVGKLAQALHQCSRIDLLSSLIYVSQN

[20] = molecular target: Serine/threonine-protein kinase SIK1 (Homo sapiens) (UniProt P57059); assay: Inhibition of human SIK (1 to 281 residues) using AMARAASAAALARRR as substrate measured after 40 mins in presence of [gamma33P]ATP by scintillation counting method; procedure, shortened: as §1
[21] = molecular target: Serine/threonine-protein kinase TBK1 (Homo sapiens) (UniProt Q9UHD2); assay: Inhibition of recombinant full-length human TBK1 at 10 uM using KRRRALS(p)VASLPGL as substrate measured after 40 mins in presence of [gamma33P]ATP by scintillation counting method
Mus musculus = species: Mus musculus; assay: Inhibition of recombinant full-length mouse PI3K p110alpha/p85alpha E545K mutant at 10 uM using phosphatidylinositol-4, 5-bisphosphate as substrate measured after 40 mins by HTRF assay
[22] = molecular target: Serine/threonine-protein kinase 33 (Homo sapiens) (UniProt Q9BYT3); assay: Inhibition of recombinant full-length human STK33 at 10 uM using myelin basic protein as substrate measured after 40 mins in presence of [gamma33P]ATP by scintillation counting method

`CN1C[C@H](Nc2nc3cc[nH]c3c(=O)n2C)C[C@H](c2ccc3c(c2)OCCO3)C1` was tested, and the Activity [1] was “Active”, the inhibition [2] was “inactive” and the inhibition [3] was “inactive”. For the same compound, the inhibition [4] was “inactive”, the inhibition (Homo sapiens [5]) was “inactive” and the inhibition [6] was “inactive”. For the same compound, the inhibition [7] was “inactive”, the inhibition [8] was “inactive” and the inhibition (Homo sapiens [9]) was “inactive”. For the same compound, the inhibition [10] was “inactive”, the inhibition [11] was “inactive” and the inhibition (Homo sapiens [12]) was “inactive”. The inhibition [13] was “inactive”, the inhibition [14] was “inactive” and the inhibition [15] was “inactive”. The inhibition [16] was “inactive”, the inhibition [17] was “inactive” and the inhibition [18] was “inactive”. For the same compound, the inhibition [19] was “inactive”, the inhibition [20] was “inactive” and the inhibition [21] was “inactive”. For the same compound, the inhibition (Mus musculus) was “inactive” and the inhibition [22] was “inactive”.
